# Experimental data as given in ChEMBL document CHEMBL3244401, “Prostaglandins and congeners. 15. Synthesis and bronchodilator activity of dl-11-deoxy-15- or 16-alkylprostaglandins” (1977).
# Columns and labels:
# Type in all cases: functional
# Cavia porcellus [1] = assay: Bronchodilatory activity in iv dosed Hartley guinea pig assessed as lowest dose required for >/= 50% inhibition of acetylcholine-induced spasm administered 3 to 4 times at 15 mins interval starting 2 mins post challenge
# Outline: (§1)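 Urethane-anesthetized (1.5 g/kg ip), gallamine-curarized Hartley guinea pigs (either sex, 250-500 g), ventilated at 60 strokes/min. Acetylcholine (40-150 μg/kg, 12-s iv infusions every 5 min) set to raise tracheal pressure 20-50 cm water. Compounds (sodium salts in water; esters in 10% aqueous ethanol) given iv over 1 min. Spasm amplitude expressed as % variation from control. ED50 from semilog regression; ≥4 animals.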
# Cavia porcellus [2] = assay: Bronchodilatory activity in iv dosed Hartley guinea pig assessed as inhibition of serotonin-induced spasm administered 3 to 4 times at 15 mins interval starting 2 mins post challenge
# Outline: (§2)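 Serotonin (7.5-30 μg/kg iv, 12-s injections every 5 min) induced bronchospasm (20-50 cm water rise) in ventilated, urethane/gallamine-treated Hartley guinea pigs (250-500 g). After three matched control spasms, test agent was given iv over 1 min 2 min later, repeated at 15-min intervals, 3-4 log doses. Water was the vehicle for salts and 10% aqueous ethanol for esters. Intratracheal pressure was recorded; ED50 from semilog regression of % variation; ≥4 animals.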
# Cavia porcellus [3] = assay: Bronchodilatory activity in iv dosed Hartley guinea pig assessed as inhibition of histamine-induced spasm administered 3 to 4 times at 15 mins interval starting 2 mins post challenge
# Outline: (§3)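 Hartley guinea pigs (either sex, 250-500 g) under urethane (1.5 g/kg ip) plus iv gallamine, artificially ventilated. Histamine was infused iv for 12 s every 5 min to raise tracheal pressure 20-50 cm water. Salts were given iv in water and esters in 10% aqueous ethanol, 3-4 log-spaced doses. Read-out was % variation in spasm amplitude versus control; ED50 (-50%) by semilog regression; ≥4 animals.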
# Cavia porcellus [4] = assay: Bronchodilatory activity in iv dosed Hartley guinea pig assessed as inhibition of acetylcholine-induced spasm administered 3 to 4 times at 15 mins interval starting 2 mins post challenge; outline: as §1
# Cavia porcellus [5] = assay: Bronchodilatory activity in iv dosed Hartley guinea pig assessed as lowest dose required for >/= 50% inhibition of histamine-induced spasm administered 3 to 4 times at 15 mins interval starting 2 mins post challenge; outline: as §3
# Cavia porcellus [6] = assay: Bronchodilatory activity in Hartley guinea pig assessed as inhibition of acetylcholine-induced spasm at 3.2 mg/kg, iv administered 3 to 4 times at 15 mins interval starting 2 mins post challenge; outline: as §1
# Cavia porcellus [7] = assay: Bronchodilatory activity in Hartley guinea pig assessed as inhibition of serotonin-induced spasm at 3.2 mg/kg, iv administered 3 to 4 times at 15 mins interval starting 2 mins post challenge; outline: as §2
# Cavia porcellus [8] = assay: Bronchodilatory activity in Hartley guinea pig assessed as inhibition of histamine-induced spasm at 3.2 mg/kg, iv administered 3 to 4 times at 15 mins interval starting 2 mins post challenge; outline: as §3
# Cavia porcellus [9] = assay: Bronchodilatory activity in iv dosed Hartley guinea pig assessed as lowest dose required for >/= 50% inhibition of serotonin-induced spasm administered 3 to 4 times at 15 mins interval starting 2 mins post challenge; outline: as §2
SMILES,ED50 (Cavia porcellus [2]) [µg/kg],ED50 (Cavia porcellus [3]) [µg/kg],ED50 (Cavia porcellus [4]) [µg/kg],inhibition in vivo at 3.2 mg/kg (Cavia porcellus [6]) [%],other results
CCCCC[C@](C)(O)/C=C/C1CCC(=O)[C@@H]1CCCCCCC(=O)O (mixture of isomers),6.99,4.24,,,ED50 (Cavia porcellus [1]): 3.2 µg/kg
CCCCC(CC)[C@H](O)/C=C/C1CCC(=O)[C@@H]1CCCCCCC(=O)OCC (mixture of isomers),1.11e+09,,145,,ED50 (Cavia porcellus [5]): 32 µg/kg
CCCCC(C)(C)[C@H](O)/C=C/C1CCC(=O)[C@@H]1CCCCCC(C)C(=O)O (mixture of isomers),,,,< 50,inhibition in vivo at 3.2 mg/kg (Cavia porcellus [7]): < 50%; inhibition in vivo at 3.2 mg/kg (Cavia porcellus [8]): < 50%
CCCCC(CC)[C@H](O)/C=C/C1CCC(=O)[C@@H]1CCCCCCC(=O)O (mixture of isomers),9.77,,113,,ED50 (Cavia porcellus [5]): 32 µg/kg
CCCCC[C@](C)(O)/C=C/C1CCC(=O)[C@@H]1CCCCOCC(=O)O (mixture of isomers),121,25.6,73.7,,
CCCCC(C)(C)[C@@H](O)/C=C/C1CCC(=O)[C@@H]1CCCCCC(C)C(=O)O (mixture of isomers),,,,< 50,inhibition in vivo at 3.2 mg/kg (Cavia porcellus [7]): < 50%; inhibition in vivo at 3.2 mg/kg (Cavia porcellus [8]): < 50%
CCCCC[C@H](O)/C=C/C1CCC(=O)[C@@H]1CCCCCCC(=O)O (mixture of isomers),397,3.4,> 32,,
CCCCC(CC)[C@@H](O)/C=C/C1CCC(=O)[C@@H]1CCCCCCC(=O)OCC (mixture of isomers),1.74e+09,2.7e+09,,< 50,
CCCCC(C)(C)[C@H](O)/C=C/C1CCC(=O)[C@@H]1CCCCCCC(=O)O (mixture of isomers),25.9,4.17,42.9,,
CCCCC(C)[C@H](O)/C=C/C1CCC(=O)[C@@H]1C/C=C\CCCC(=O)O (mixture of isomers),1.35,108000,1.63,,
CCCCC(C)[C@@H](O)/C=C/C1CCC(=O)[C@@H]1C/C=C\CCCC(=O)OCC (mixture of isomers),9.65,1.37,> 320,,
CCCCC[C@](C)(O)/C=C/C1CCC(=O)[C@@H]1CCCCOCC(=O)OCC (mixture of isomers),78.8,282,618,,
CCCCC(C)(C)[C@@H](O)/C=C/C1CCC(=O)[C@@H]1CCCCOCC(=O)OCC (mixture of isomers),209,194,349,,
CCCCC(C)[C@@H](O)/C=C/C1CCC(=O)[C@@H]1CCCCCCC(=O)OCC (mixture of isomers),99.3,,396,,ED50 (Cavia porcellus [5]): 32000 µg/kg
CCCCC(C)[C@H](O)/C=C/C1CCC(=O)[C@@H]1CCCCCCC(=O)O (mixture of isomers),346,,> 320,,ED50 (Cavia porcellus [5]): 320 µg/kg
CCCCC(C)(C)[C@@H](O)/C=C/C1CCC(=O)[C@@H]1CCCCCC(C(=O)OCC)c1ccccc1 (mixture of isomers),,,,< 50,inhibition in vivo at 3.2 mg/kg (Cavia porcellus [7]): < 50%; inhibition in vivo at 3.2 mg/kg (Cavia porcellus [8]): < 50%
CCCCC(C)[C@@H](O)/C=C/C1CCC(=O)[C@@H]1C/C=C\CCCC(=O)O (mixture of isomers),39.9,2.99,87.5,,
CCCCC(C)[C@H](O)/C=C/C1CCC(=O)[C@@H]1CCCCCCC(=O)OCC (mixture of isomers),,,,< 50,ED50 (Cavia porcellus [9]): 320 µg/kg; ED50 (Cavia porcellus [5]): 32000 µg/kg
CCCCC(C)(C)[C@H](O)/C=C/C1CCC(=O)[C@@H]1CCCCOCC(=O)OCC (mixture of isomers),123,69.6,96.7,,
CCCCC(C)[C@@H](O)/C=C/C1CCC(=O)[C@@H]1CCCCCCC(=O)O (mixture of isomers),7.01,73.2,9.89,,
CCCCC(C)(C)[C@@H](O)/C=C/C1CCC(=O)[C@@H]1CCCCOCC(=O)O (mixture of isomers),,373,558,,ED50 (Cavia porcellus [9]): 32 µg/kg
CCCCC(C)[C@H](O)/C=C/C1CCC(=O)[C@@H]1C/C=C\CCCC(=O)OCC (mixture of isomers),179000,65700,,< 50,
CCCCC(C)(C)[C@H](O)/C=C/C1CCC(=O)[C@@H]1CCCCOCC(=O)O (mixture of isomers),185,,550,,
CCCCC(C)(C)[C@@H](O)/C=C/C1CCC(=O)[C@@H]1CCCCCC(C(=O)O)c1ccccc1 (mixture of isomers),,,,< 50,inhibition in vivo at 3.2 mg/kg (Cavia porcellus [7]): < 50%; inhibition in vivo at 3.2 mg/kg (Cavia porcellus [8]): < 50%
CCCCC(CC)[C@@H](O)/C=C/C1CCC(=O)[C@@H]1C/C=C\CCCC(=O)O (mixture of isomers),2.21e+09,,,< 50,inhibition in vivo at 3.2 mg/kg (Cavia porcellus [8]): < 50%
CCCCC(CC)[C@@H](O)/C=C/C1CCC(=O)[C@@H]1CCCCCCC(=O)O (mixture of isomers),> 3.2,,,< 50,ED50 (Cavia porcellus [5]): 32 µg/kg
CCCCC(C)(C)[C@@H](O)/C=C/C1CCC(=O)[C@@H]1CCCCCCC(=O)O (mixture of isomers),19,107,135,,
CCCCC(CC)[C@H](O)/C=C/C1CCC(=O)[C@@H]1C/C=C\CCCC(=O)O (mixture of isomers),79.1,,,< 50,inhibition in vivo at 3.2 mg/kg (Cavia porcellus [8]): < 50%
CCCCC(C)(C)[C@H](O)/C=C/C1CCC(=O)[C@@H]1CCCCCC(C(=O)OCC)c1ccccc1 (mixture of isomers),,,,< 50,inhibition in vivo at 3.2 mg/kg (Cavia porcellus [7]): < 50%; inhibition in vivo at 3.2 mg/kg (Cavia porcellus [8]): < 50%
CCCCC(C)(C)[C@H](O)/C=C/C1CCC(=O)[C@@H]1CCCCCC(C(=O)O)c1ccccc1 (mixture of isomers),,,,< 50,inhibition in vivo at 3.2 mg/kg (Cavia porcellus [7]): < 50%; inhibition in vivo at 3.2 mg/kg (Cavia porcellus [8]): < 50%
